Apaf-1 inh – inhibitors of human Apaf-1 apoptosome; AID 489030; O14727; reconstituted apoptosome caspase-3 activity, DEVD-Rh110 fluorescence; inhibition, % at 20 µM; 330,000 tested, 0.71% active; active = inhibition of at least 40% at 20 µM;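 also: plate controls were DMSO wells for no effect and DEVD-CHO caspase inhibitor wells for full effect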
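Assay system – apoptosome proteins · Medium – Hepes buffer, pH 7.5 · Also added – cytochrome c with DEVD-Rh110 · Timing – 30 min compound preincubation, 50 min activation, room temperature · Detection – Rh110 fluorescence, excitation 480 nm, emission 540 nm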
MPTP block – blocks calcium-induced mitochondrial swelling; isolated mouse mitochondria, Ca2+ swelling absorbance, 30 min; inhibition, % at 10 µM; 360,000 tested, 1.4% active; AID 602449;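 active = inhibition of 50% or more, scaled per plate between neutral and stimulator controls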;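 also: 0% = DMSO wells given calcium and 100% = 1 mM EGTA wells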
hiPSC survival – increases survival of single human iPS cells; hiPSC single-cell survival, ATPlite luminescence; 100% = ROCK inhibitor wells, 0% = DMSO; survival enhancement, % at 20 µM; 360,000 tested, 0.044% active; AID 602274; in the data active = survival enhancement above about 18%;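 also: cells exposed to compounds for 16 hours before the ATP read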
UBC13 polyUb – inhibitors of human UBC13 polyubiquitin chain formation; AID 485273; 330,000 tested, 0.47% active; P61088; inhibition, % at 20 µM; TR-FRET; in the data active = inhibition above about 45%, passing the limit was not always enough
Target sequence (P61088 whole entry, looked up): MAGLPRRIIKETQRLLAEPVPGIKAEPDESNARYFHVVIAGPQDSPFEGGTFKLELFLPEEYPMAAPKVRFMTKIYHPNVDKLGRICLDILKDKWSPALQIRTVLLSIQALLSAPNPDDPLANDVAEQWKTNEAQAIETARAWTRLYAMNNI
beta cell repl – induces beta-cell replication in MIN6 cells | MIN6 cells proliferation, ATPlite luminescence, 48 h; cells starved in 0.2% serum; 100% = growth in 10% serum | proliferation, % at 10 µM | 330,000 tested, 0.29% active;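 active = compounds whose signal lies at least 3.5 SD above the mean of all wells on their plate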;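 also: 0% = DMSO-treated cells in low-serum medium and 100% = 10% serum control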
Granule exo inh – lytic granule exocytosis inhibition; TALL-104 LAMP-1 surface exposure, flow cytometry; cells stimulated with thapsigargin and PMA; inhibition, % at 10 µM; 360,000 tested, 0.66% active; AID 651702;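 active = inhibition above about 55%, limit read from the data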
Rh123 counter – membrane potential counter-screen of mitochondrial pore inhibitors; shares compounds with MPTP block; isolated mitochondria, Rhodamine 123 fluorescence; inhibition, % at 10 µM; 5,000 tested, 78% active; AID 624504; in the data active = inhibition above about 22%;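 also: 0% = DMSO vehicle and 100% = positive control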
MPTP swell DR – dose response confirmation of mitochondrial permeability transition pore inhibitors; shares compounds with MPTP block; isolated mitochondria swelling, absorbance; IC50, µM; 780 tested, 58% active; AID 651561; in the data active = IC50 below about 20 µM
MPTP counter DR – active in counter-screen for permeability transition pore inhibitors | 780 tested, 49% active | shares compounds with MPTP block | isolated mitochondria counterscreen, fluorescence read-out | IC50, µM | AID 651564; in the data active = IC50 below about 80 µM
* marks the source's active call; other numbers are inactive results; i = inactive; / = no result shown. Hits are enriched below; roughly 3% of the tested compounds scored in any of these assays.

SMILES	Apaf-1 inh	MPTP block	hiPSC survival	UBC13 polyUb	beta cell repl	Granule exo inh	Rh123 counter	others
COCCN(CCOC)C(=S)Nc1cc(S(=O)(=O)N(C)C)ccc1C	-5	-5	0	-4	-4	1	/
CCOC(=O)Cc1csc(SCC(=O)c2c(N)n(CC(C)C)c(=O)n(C)c2=O)n1	12	78*	0	6	-6	-5	24*
O=C(NCc1ccc2c(c1)OCO2)c1c(-c2ccccc2)sc2ccccc12	23	82*	2	-5	-1	4	79*
O=C1C(=Cc2ccc(F)cc2)CCc2ccccc21	/	2	-4	/	/	-5	/
CCCC1=NN2C(=N)/C(=C\c3cc(C)n(-c4cccc(C)c4)c3C)C(=O)N=C2S1	23	52*	0	-4	-2	-3	5	MPTP swell DR=i;MPTP counter DR=>80
Cc1ccc(Nc2nnc(SCC(=O)NC3CC3)s2)cc1	-10	0	-2	-2	-2	-1	/
CC(C)N1CCC1(C)C(=O)Nc1ccccc1OC(F)F (stereo not drawn)	/	1	-1	/	/	-1	/
Cc1c(O)ccc(/C(Cc2ccc3ccccc3n2)=N\O)c1O	-1	73*	-1	24	-2	-1	35*
O=C(Nc1ccc(Cl)c(Cl)c1)c1ccc(Cn2cc(Cl)cn2)cc1	/	54*	2	/	/	8	87*
CCc1ccc(-c2cc(C)no2)cc1S(=O)(=O)N1CCN(c2ccccc2)CC1	6	-2	0	-3	-6	2	/
O=C(NNC(=O)c1cccc(S(=O)(=O)N2CCc3ccccc32)c1)c1ccccc1	/	100*	1	/	/	-3	83*
S=C(Nc1ccc(Oc2ccc(NC(=S)NC3CCCCC3)cc2)cc1)NC1CCCCC1	16	70*	-2	-18	-3	-2	52*
CC(C)CN1C(=O)c2ccc(C(=O)Nc3ccncc3)cc2C1=O	-8	60*	-1	13	0	2	70*
COc1ccc2oc(C(=O)N(C)CCOc3ccc(Cl)cc3)c(C)c2c1	20	122*	0	0	-2	1	6	MPTP swell DR=i;MPTP counter DR=52*
Cc1ccc(Cn2ncc3c(N4CCCC4)ncnc32)cc1	7	62*	1	-3	-2	-4	1	MPTP swell DR=>100;MPTP counter DR=>80
COc1ccc(C)c2sc(N(CCCN(C)C)C(=O)c3ccc(S(=O)(=O)N4CCc5ccccc5C4)cc3)nc12	/	96*	0	/	/	42	-18
O=C(Nc1ccc(Cl)c(Cl)c1)Nc1nc(-c2ccccc2)cs1	-366	74*	7	-16	-3	-1	73*
O=C1CC2CCCN2C=C1I (stereo not drawn)	22	-2	4	-3	-3	-4	/
NC(Cc1ccc(C(F)(F)F)cc1)c1csc(Nc2nccc(C(F)(F)F)n2)n1 (stereo not drawn)	/	3	-2	/	/	17	/
COc1ccc(NC(=S)Nc2cccc(S(=O)(=O)N3CCCCC3)c2)cc1	0	68*	-2	-11	0	-3	88*
CCc1cccc(NC(=O)C2CCN(S(=O)(=O)c3ccc4c(c3)NC(=O)CO4)CC2)c1	9	0	0	-5	-2	3	/
Cc1ccc(C2(C)NC(=O)N(CC(=O)NC3CCCCC3)C2=O)cc1 (stereo not drawn)	5	0	0	1	-1	-2	/
O=S(=O)(Nc1nc2ccccc2nc1Nc1ccc(N2CCOCC2)cc1)c1cc(Cl)ccc1Cl	18	86*	-2	-27	-6	0	77*
C=CCn1c(N)c(C(=O)Nc2ccc(C)c(C)c2)c2nc3ccccc3nc21	23	3	-1	13	-3	0	/
O=C(Nc1ccc2c(c1)OCO2)c1csc([C@@H]2O[C@H](CO)[C@H](O)[C@H](O)[C@H]2O)n1	/	-2	3	/	/	0	/
SMILES	Apaf-1 inh	MPTP block	hiPSC survival	UBC13 polyUb	beta cell repl	Granule exo inh	Rh123 counter	others
F[B-](F)(F)c1cncc2ccccc12	/	1	-1	/	/	-2	/
Cc1ncc(NS(=O)(=O)c2ccc(N)cc2)nc1C	/	-1	-2	/	/	11	/
Cc1c(Cl)cccc1NC(=S)NCCc1ccccn1	-3	0	0	2	-2	-6	/
COc1cccc(C2/C(=C(/O)c3ccc4c(c3)OCO4)C(=O)C(=O)N2CCN2CCOCC2)c1 (stereo not drawn)	-2	0	0	-40	0	2	/
CN(C)Cc1ccccc1Sc1cccc2ccccc12	/	66*	-1	/	/	-1	6	MPTP swell DR=11*;MPTP counter DR=61*
Cc1ccc(NC(=S)Nc2ccc(OC(F)F)c(Cl)c2)cc1F	-6	98*	2	8	-7	0	87*
CCOc1cc(CNCCc2ccc(S(N)(=O)=O)cc2)cc(Cl)c1OCc1ccccc1	2	46	-3	22	-6	54	/
N#C/C(N=Nc1ccccc1O)=N\Nc1ccccc1O	6	126*	-3	-257	-9	10	44*
CCCCc1ccc(NC(=S)NCCO)cc1	2	2	1	-16	0	-1	/
O=C(Nc1ccc(F)cc1)c1cc(-c2ccccn2)nc2c(Cl)cccc12	9	2	0	4	-2	-4	/
Nc1nonc1C(=O)NCCNCc1c(OCc2ccccc2F)ccc2ccccc12	5	95*	-3	12	-6	13	23*
O=C(Nc1nnc(S(=O)(=O)N2CCCCC2)s1)c1ccc(Cl)cc1	5	27	2	-2	-6	-5	/
CSc1cccc(NC(=S)NC(=O)CCc2ccccc2)c1	19	1	0	-15	-6	-2	/
O=C(CCN1C(=O)/C(=C\c2ccccc2)SC1=S)NNC(=O)c1ccncc1	-2	53*	-1	-8	2	4	4	MPTP swell DR=>100;MPTP counter DR=>80
Cc1cccc(Nc2nc(-c3c(C)nc4ccccn34)cs2)c1	25	86*	-2	4	-4	3	76*
Cc1cc(NC(=O)Nc2cccc(C(F)(F)F)c2)no1	7	76*	0	8	-3	-2	71*
[O-]/C(=C(\C(=S)Nc1ccc(SC(F)F)cc1)[n+]1cccc(CO)c1)c1ccc(Cl)s1	1	101*	1	-16	-6	-2	85*

Assay outcomes from PubChem.
